Test results published in ChEMBL document CHEMBL4385618, “Exploring small molecules with pan-genotypic inhibitory activities against hepatitis C virus NS3/4A serine protease” (Bioorg Med Chem Lett, 2019).
pIC50, pKd: −log10 of the molar value. The source made the active and inactive calls. The calls are words filed in the database; no cut-off is given here.

Experiments:
[1] = (§1) Inhibition of recombinant wild type full length His-tagged HCV genotype 1b NS3 (1027 to 1657 residues)/4A (1658 to 1711 residues) protease expressed in Escherichia coli rosetta (DE3) cells using Ac-DE-Dap(QXL520)-EE-Abu-Psi-[COO]AS-C(5-FAMsp)-NH2 as substrate preincubated up to 10 mins followed by substrate addition and measured for 10 mins by fluorescence-based microplate reader analysis; design: species or system Hepatitis C virus subtype 1b
In short: (§2)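 IC50 came from the fluorescence-based enzymatic assay by fitting the inhibition curve to the three-parameter Hill equation.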

[2] = tested on: Hepatitis C virus subtype 1a; assay: Inhibition of recombinant HCV genotype 1a NS3/4A protease using Ac-DE-Dap(QXL520)-EE-Abu-Psi-[COO]AS-C(5-FAMsp)-NH2 as substrate preincubated up to 10 mins followed by substrate addition and measured for 10 mins by fluorescence-based microplate reader analysis; in short: as §2
[3] = tested on: Hepatitis C virus subtype 2a; assay: Inhibition of recombinant HCV genotype 2a NS3/4A protease using Ac-DE-Dap(QXL520)-EE-Abu-Psi-[COO]AS-C(5-FAMsp)-NH2 as substrate preincubated up to 10 mins followed by substrate addition and measured for 10 mins by fluorescence-based microplate reader analysis; in short: as §2
[4] = (§3) Inhibition of recombinant HCV genotype 3a NS3/4A protease using Ac-DE-Dap(QXL520)-EE-Abu-Psi-[COO]AS-C(5-FAMsp)-NH2 as substrate preincubated up to 10 mins followed by substrate addition and measured for 10 mins by fluorescence-based microplate reader analysis; design: species or system Hepatitis C virus subtype 3a; in short: as §2
[5] = tested on: Hepatitis C virus genotype 4; assay: Inhibition of recombinant HCV genotype 4 NS3/4A protease using Ac-DE-Dap(QXL520)-EE-Abu-Psi-[COO]AS-C(5-FAMsp)-NH2 as substrate preincubated up to 10 mins followed by substrate addition and measured for 10 mins by fluorescence-based microplate reader analysis; in short: as §2
[6] = tested on: Hepatitis C virus serine protease, NS3/NS4A (Hepatitis C virus), D2K2A8+A3EZI9 [R155K]; assay: as §1, with “recombinant” for “recombinant wild type”, “NS3/4A” for “NS3”, “1657” for “1657 residues)/4A (1658 to 1711”, “protease R155K (NS3) mutant” for “protease”; conditions: Hepatitis C virus subtype 1b
In short: (§4)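 IC50 values come from a fluorescence-based enzymatic assay, with dose-response curves fitted to a three-parameter Hill equation. The mutants were genotype 1b NS3/4A.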

[7] = tested on: Hepatitis C virus subtype 3a; assay: as §3; in short: as §2
[8] = Binding affinity to recombinant full length His-tagged HCV genotype 1b NS3 (1027 to 1657 residues)/4A (1658 to 1711 residues) protease expressed in Escherichia coli rosetta (DE3) cells assessed as dissociation constant by SPR analysis; design: species or system Hepatitis C virus subtype 1b
[9] = tested on: Hepatitis C virus serine protease, NS3/NS4A (Hepatitis C virus), D2K2A8+A3EZI9 [V36M]; assay: as §1, with “recombinant” for “recombinant wild type”, “NS3/4A” for “NS3”, “1657” for “1657 residues)/4A (1658 to 1711”, “protease V36M (NS3) mutant” for “protease”; conditions: Hepatitis C virus subtype 1b; in short: as §4
[10] = tested on: Hepatitis C virus serine protease, NS3/NS4A (Hepatitis C virus), D2K2A8+A3EZI9 [A156S]; assay: as §1, with “recombinant” for “recombinant wild type”, “NS3/4A” for “NS3”, “1657” for “1657 residues)/4A (1658 to 1711”, “protease A156S (NS3) mutant” for “protease”; conditions: Hepatitis C virus subtype 1b; in short: as §4

Row | pIC50 [1] | SMILES | inhibition [2] | inhibition [3] | pIC50 [4] | inhibition [5] | inhibition [6] | further results
1 | 5.00 to 5.30 | Cc1ccc(S(=O)(=O)Nc2ccccc2C(=O)Nc2nc3c(ccc4ccccc43)s2)cc1 | – | – | – | – | – | –
2 | 4.00 to 5.00 | CSc1cccc2sc(NC(=O)c3ccccc3NS(=O)(=O)c3ccc(C)cc3)nc12 | – | – | – | – | – | pKd [8]: < 3.70
3 | 5.30 to 5.70 | Cc1ccc(S(=O)(=O)Nc2ccccc2C(=O)Nc2nc3c(C)cc(C)cc3s2)cc1 | – | – | – | – | – | –
4 | 5.30 to 5.70 | Cc1ccc(S(=O)(=O)Nc2ccccc2C(=O)Nc2nc3ccc4sc(C)nc4c3s2)cc1 | – | – | – | – | – | –

The next lines start with the compound.

Row | SMILES | pIC50 [1] | inhibition [2] | inhibition [3] | pIC50 [4] | inhibition [5] | inhibition [6] | further results
5 | Cc1ccc(S(=O)(=O)Nc2ccccc2C(=O)Nc2nc3ccc4ccccc4c3s2)cc1 | 5.30 to 5.70 | – | – | – | – | – | –
6 | Cc1ccc(S(=O)(=O)Nc2ccccc2C(=O)Nc2nc(-c3cc(Cl)ccc3Cl)cs2)cc1 | > 5.70 | Active | Active | 4.48 to 4.85 | Active | inactive | –
7 | Cc1cc(NC(=O)Cc2csc(NS(=O)(=O)c3ccccc3)n2)ccc1Br | – | – | – | – | – | – | inhibition [7]: inactive
8 | Cc1ccc(S(=O)(=O)Nc2ccccc2C(=O)Nc2nc3c(C)ccc(Cl)c3s2)cc1 | 5.00 to 5.30 | Active | Active | 4.48 to 4.85 | Active | inactive | –
9 | Cc1c(Cl)cccc1NC(=O)Cc1csc(NS(=O)(=O)c2ccccc2)n1 | 5.00 to 5.30 | – | – | – | – | – | –
10 | Cc1ccc(S(=O)(=O)Nc2ccccc2C(=O)Nc2nc3c(cc4c5c(cccc53)CC4)s2)cc1 | 5.30 to 5.70 | Active | Active | 4.48 to 4.85 | Active | inactive | –
11 | Cc1ccc(S(=O)(=O)Nc2ccccc2C(=O)Nc2nc3c(Br)cccc3s2)cc1 | 4.00 to 5.00 | – | – | – | – | – | pKd [8]: < 3.70
12 | CSc1cccc(NC(=O)Cc2csc(NS(=O)(=O)c3ccccc3)n2)c1 | 5.00 to 5.30 | – | – | – | – | – | –
13 | Cc1ccc(S(=O)(=O)Nc2ccccc2C(=O)Nc2nc3c(Cl)ccc(Cl)c3s2)cc1 | 5.80 | Active | Active | 4.48 to 4.85 | Active | Active | inhibition [9]: Active; inhibition [10]: Active
